Experimental data reported in ChEMBL document CHEMBL2021781, “Dual targeting of histone deacetylase and topoisomerase II with novel bifunctional inhibitors” (J Med Chem, 2012).
pIC50: −log10 of the molar value. Activity calls are given as the source filed them. The calls are words filed in the database; no cut-off is given here.

Assays:
DU-145 = test: Antiproliferative activity against human DU145 cells after 72 hrs by MTS assay; format: functional, cell-based; details: DU-145, 72 h
Outline: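 DU-145 cells passaged 24 h before dosing and exposed 72 h; compounds from 10 mM DMSO stocks; controls given media with 0.1% DMSO; 37°C, 5% CO2. Viability read by MTS assay, with Trypan Blue staining also used. IC50 from the average of two experiments, each run in triplicate.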

[1] = target: DNA topoisomerase 2-alpha (Homo sapiens) (UniProt P11388); test: Inhibition of Topoisomerase 2 assessed as kinetoplast DNA decatenation at 50 uM after 10 mins by electrophoretic analysis
Sequence of DNA topoisomerase 2-alpha (Homo sapiens) (P11388 whole entry): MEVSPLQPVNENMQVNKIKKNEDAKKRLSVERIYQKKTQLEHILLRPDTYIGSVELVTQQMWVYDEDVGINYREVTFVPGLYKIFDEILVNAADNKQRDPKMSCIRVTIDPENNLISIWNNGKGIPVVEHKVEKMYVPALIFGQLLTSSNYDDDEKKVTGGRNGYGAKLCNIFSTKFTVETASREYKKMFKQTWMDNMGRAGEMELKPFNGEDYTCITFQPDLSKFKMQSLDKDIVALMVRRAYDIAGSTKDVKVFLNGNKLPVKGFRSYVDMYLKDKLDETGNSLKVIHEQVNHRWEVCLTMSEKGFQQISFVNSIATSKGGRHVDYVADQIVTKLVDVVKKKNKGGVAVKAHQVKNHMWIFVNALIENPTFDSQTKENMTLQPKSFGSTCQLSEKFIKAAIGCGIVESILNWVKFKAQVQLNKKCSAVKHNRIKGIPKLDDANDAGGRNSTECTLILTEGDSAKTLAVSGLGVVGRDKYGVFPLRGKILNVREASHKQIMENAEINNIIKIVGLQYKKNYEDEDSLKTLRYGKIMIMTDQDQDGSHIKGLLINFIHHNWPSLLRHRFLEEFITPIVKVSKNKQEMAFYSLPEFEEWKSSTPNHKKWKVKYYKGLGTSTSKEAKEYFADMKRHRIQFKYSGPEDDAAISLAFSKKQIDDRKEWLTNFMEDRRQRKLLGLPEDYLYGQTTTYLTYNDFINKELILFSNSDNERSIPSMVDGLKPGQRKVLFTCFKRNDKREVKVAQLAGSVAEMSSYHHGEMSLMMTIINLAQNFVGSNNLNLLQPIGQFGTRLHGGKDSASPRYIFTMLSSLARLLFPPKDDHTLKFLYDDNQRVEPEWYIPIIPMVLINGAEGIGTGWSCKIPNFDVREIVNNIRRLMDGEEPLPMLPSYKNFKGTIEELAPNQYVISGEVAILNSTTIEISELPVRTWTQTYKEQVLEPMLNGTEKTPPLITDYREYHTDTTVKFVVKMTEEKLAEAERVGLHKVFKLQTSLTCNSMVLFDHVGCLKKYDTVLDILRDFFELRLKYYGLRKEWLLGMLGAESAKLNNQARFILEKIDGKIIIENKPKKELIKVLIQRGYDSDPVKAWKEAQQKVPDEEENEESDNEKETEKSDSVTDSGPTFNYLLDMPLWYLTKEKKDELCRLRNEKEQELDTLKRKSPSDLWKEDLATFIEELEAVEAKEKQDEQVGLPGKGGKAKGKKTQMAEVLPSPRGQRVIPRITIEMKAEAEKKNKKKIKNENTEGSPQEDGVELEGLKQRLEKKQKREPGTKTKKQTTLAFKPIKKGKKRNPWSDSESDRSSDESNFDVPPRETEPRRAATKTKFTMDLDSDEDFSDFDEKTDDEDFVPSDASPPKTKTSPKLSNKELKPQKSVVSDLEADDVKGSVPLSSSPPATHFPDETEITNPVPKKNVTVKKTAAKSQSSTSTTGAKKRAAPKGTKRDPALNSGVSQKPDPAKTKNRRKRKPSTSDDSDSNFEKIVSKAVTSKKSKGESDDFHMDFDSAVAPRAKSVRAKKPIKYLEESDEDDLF

[2] = target: Histone deacetylase (HDAC1 and HDAC2) (Homo sapiens, UniProt Q13547+Q92769); test: Inhibition of HDAC1/2 in human HeLa cell nuclear extract using Fluor de Lys as substrate after 15 mins by fluorometric analysis; format: protein assay
Histone deacetylase 1 = Histone deacetylase 1 (Homo sapiens, UniProt Q13547); test: Inhibition of HDAC1 in human HeLa cell nuclear extract using Fluor de Lys as substrate after 15 mins by fluorometric analysis
Sequence of Histone deacetylase 1 (Q13547 whole entry): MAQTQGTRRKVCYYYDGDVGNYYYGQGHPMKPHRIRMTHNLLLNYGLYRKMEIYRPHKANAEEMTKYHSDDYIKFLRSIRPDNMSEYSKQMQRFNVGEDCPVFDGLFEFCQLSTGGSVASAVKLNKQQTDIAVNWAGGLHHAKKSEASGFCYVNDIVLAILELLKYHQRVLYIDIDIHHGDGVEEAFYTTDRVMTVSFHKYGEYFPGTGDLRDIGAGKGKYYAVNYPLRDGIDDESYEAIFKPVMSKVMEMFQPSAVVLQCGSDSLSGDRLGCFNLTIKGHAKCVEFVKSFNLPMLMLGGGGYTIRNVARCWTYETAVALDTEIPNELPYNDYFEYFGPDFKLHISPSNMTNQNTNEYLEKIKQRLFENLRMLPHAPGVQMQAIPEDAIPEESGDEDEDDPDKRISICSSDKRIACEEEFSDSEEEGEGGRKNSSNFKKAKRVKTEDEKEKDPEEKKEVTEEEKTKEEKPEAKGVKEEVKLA

[3] = target: T1, Protein deacetylase HDAC6 (Homo sapiens, UniProt Q9UBN7); test: Inhibition of HDAC6 in human HeLa cell nuclear extract using Fluor de Lys as substrate after 15 mins by fluorometric analysis
T1 sequence (Q9UBN7 whole entry): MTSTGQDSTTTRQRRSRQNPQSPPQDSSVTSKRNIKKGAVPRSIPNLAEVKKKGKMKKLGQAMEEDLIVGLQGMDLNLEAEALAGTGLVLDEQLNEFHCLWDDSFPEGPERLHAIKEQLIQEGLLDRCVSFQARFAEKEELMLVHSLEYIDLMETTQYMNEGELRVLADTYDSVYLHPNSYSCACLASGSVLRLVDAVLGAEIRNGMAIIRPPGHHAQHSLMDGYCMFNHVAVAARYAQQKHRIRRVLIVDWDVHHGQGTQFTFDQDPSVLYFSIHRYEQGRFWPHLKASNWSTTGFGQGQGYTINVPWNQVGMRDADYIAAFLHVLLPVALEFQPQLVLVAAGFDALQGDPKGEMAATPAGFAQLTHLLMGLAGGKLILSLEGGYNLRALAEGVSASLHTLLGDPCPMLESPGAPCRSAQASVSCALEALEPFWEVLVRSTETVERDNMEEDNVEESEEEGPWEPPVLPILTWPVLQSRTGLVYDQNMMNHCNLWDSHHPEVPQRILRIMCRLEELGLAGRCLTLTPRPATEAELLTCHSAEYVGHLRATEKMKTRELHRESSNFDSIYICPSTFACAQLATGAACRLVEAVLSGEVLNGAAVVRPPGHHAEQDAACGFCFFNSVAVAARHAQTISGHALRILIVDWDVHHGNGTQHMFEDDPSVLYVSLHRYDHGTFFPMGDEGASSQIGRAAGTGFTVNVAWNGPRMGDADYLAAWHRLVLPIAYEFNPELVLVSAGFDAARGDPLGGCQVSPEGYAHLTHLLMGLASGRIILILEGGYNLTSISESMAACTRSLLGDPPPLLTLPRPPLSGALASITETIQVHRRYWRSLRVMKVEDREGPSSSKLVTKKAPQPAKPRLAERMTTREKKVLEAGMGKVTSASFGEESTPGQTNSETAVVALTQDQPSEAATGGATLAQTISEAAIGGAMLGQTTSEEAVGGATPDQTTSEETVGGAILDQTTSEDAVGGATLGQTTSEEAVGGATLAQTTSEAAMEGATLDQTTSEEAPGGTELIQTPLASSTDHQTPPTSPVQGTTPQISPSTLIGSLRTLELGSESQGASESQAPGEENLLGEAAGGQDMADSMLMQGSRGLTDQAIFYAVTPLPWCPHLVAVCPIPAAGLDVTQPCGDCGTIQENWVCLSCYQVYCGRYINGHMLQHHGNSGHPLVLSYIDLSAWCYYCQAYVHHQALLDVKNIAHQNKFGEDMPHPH

SK-MES-1 = test: Antiproliferative activity against human SKMES1 cells after 72 hrs by MTS assay; format: functional, cell-based; details: SK-MES-1, 72 h
MCF7 = test: Antiproliferative activity against human MCF7 cells after 72 hrs by MTS assay; format: functional, cell-based; details: MCF7, 72 h
Histone deacetylase 8 = target: T2, Histone deacetylase 8 (Homo sapiens, UniProt Q9BY41); test: Inhibition of HDAC8 in human HeLa cell nuclear extract using Fluor de Lys as substrate after 15 mins by fluorometric analysis
T2 sequence (Q9BY41 whole entry): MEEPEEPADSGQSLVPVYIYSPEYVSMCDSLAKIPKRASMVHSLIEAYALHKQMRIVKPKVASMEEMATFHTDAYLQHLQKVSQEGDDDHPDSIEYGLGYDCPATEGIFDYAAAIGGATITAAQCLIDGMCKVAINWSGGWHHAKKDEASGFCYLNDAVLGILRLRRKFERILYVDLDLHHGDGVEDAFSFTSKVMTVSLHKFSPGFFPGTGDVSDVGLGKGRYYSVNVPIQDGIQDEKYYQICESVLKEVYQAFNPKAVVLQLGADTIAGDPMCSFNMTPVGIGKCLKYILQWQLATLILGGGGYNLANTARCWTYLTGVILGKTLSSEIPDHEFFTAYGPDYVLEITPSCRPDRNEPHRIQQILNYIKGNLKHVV

[4] = target: T3, Histone deacetylase (Homo sapiens) (UniProt Q13547+O15379+Q9UBN7+Q92769+Q9UQL6+Q8WUI4+Q9BY41+Q96DB2+P56524+Q9UKV0+Q969S8); test: Inhibition of HDAC in human DU145 cells assessed as upregulation of p21 expression at IC50 concentration after 4 hrs by Western blot analysis relative to control; format: cell-based; details: DU-145
Outline: (§1)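 Lysed in RIPA with protease inhibitors, cleared 14,000 RPM at 4°C. Immunoblotted, probing acetylated versus total tubulin; p21 also checked. Near-infrared detection at 700/800 nm.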

[5] = Drug uptake in human A549 cell vesicle like body at 1 uM after 4 hrs by confocal microscopic analysis; format: ADME, cell-based; details: a549, 4 h
Outline: (§2)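 Cells plated on glass coverslips 24 h beforehand, then incubated in fresh medium with compound at 1 μM for 4 h. Washed with PBS, coverslips mounted and imaged by confocal microscopy at 488 nm excitation. DU-145 (prostate carcinoma) shown in main text; A549 lung tumour cells treated likewise.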

[6] = target: T4, Protein deacetylase HDAC6 (Homo sapiens) (UniProt Q9UBN7); details: DU-145, 10 uM
T4 sequence (whole entry): T1 sequence (Q9UBN7 whole entry)

[7] = Drug uptake in human DU145 cell vesicle like body at 1 uM after 4 hrs by confocal microscopic analysis; format: ADME, cell-based; details: du-145, 4 h; outline: as §2
[8] = target: DNA topoisomerase 2-alpha (Homo sapiens) (UniProt P11388); test: Inhibition of topoisomerase 2 in human DU145 cells assessed as stabilization of enzyme-DNA cleavage complex at […] after 30 mins by immunoblot analysis; format: cell-based; details: DU-145
[9] = target: DNA topoisomerase 2-alpha (Homo sapiens) (UniProt P11388); test: Inhibition of topoisomerase 2 in human DU145 cells assessed as stabilization of enzyme-DNA cleavage complex at […] after 72 hrs by immunoblot analysis; format: cell-based; details: DU-145
[10] = target: T3, Histone deacetylase (Homo sapiens); test: Inhibition of HDAC in human DU145 cells assessed as upregulation of p21 expression at 5 times IC50 concentration after 4 hrs by Western blot analysis relative to control; format: cell-based; details: DU-145; outline: as §1
[11] = target: DNA topoisomerase 2-alpha (Homo sapiens) (UniProt P11388); test: Inhibition of topoisomerase 2 in human DU145 cells assessed as stabilization of enzyme-DNA cleavage complex at 90 nM after 30 mins by immunoblot analysis; format: cell-based; details: DU-145
[12] = target: T3, Histone deacetylase (Homo sapiens); test: Inhibition of HDAC in human DU145 cells assessed as histone H4 acetylation after 24 hrs by Western blot analysis; format: cell-based; details: DU-145
Outline: (§3)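 DU-145 cells passaged 24 h before dosing, then exposed 24 h to compound in growth medium (final DMSO 0.1%); controls received 0.1% DMSO. Lysed in RIPA with protease inhibitors at 4°C, cleared at 14,000 × g. Protein quantified against BSA, boiled, transferred to nitrocellulose. Probed for acetyl-H3, acetyl-H4 and p21waf1 with actin loading control; read by near-infrared scanning at 700/800 nm.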

[13] = Drug uptake in human A549 cell perinuclear region at 1 uM after 4 hrs by confocal microscopic analysis; format: ADME, cell-based; details: a549, 4 h
Outline: (§4)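 Cells plated on glass coverslips 24 h ahead, then given fresh media with compound at 1 μM for 4 h. After a PBS wash, coverslips were mounted and intracellular distribution imaged by confocal microscopy, excitation 488 nm. Done in DU-145 cells, with A549 lung tumor cells also examined.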

[14] = target: T4, Protein deacetylase HDAC6 (Homo sapiens); test: Inhibition of HDAC6-mediated tubulin acetylation in human DU145 cells at 90 nM after 4 hrs by Western blot analysis; format: cell-based; details: DU-145
Outline: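 DU-145 cells passaged 24 h before dosing, then treated 4 h, with no more than 0.1% DMSO including controls. Lysis in RIPA buffer with protease inhibitors, protein quantified against a BSA standard, SDS-PAGE and transfer. Blots probed with rabbit anti-tubulin and mouse anti-acetyl tubulin, read by near-infrared imaging at 700/800 nm.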

[15] = target: T3, Histone deacetylase (Homo sapiens); test: Inhibition of HDAC in human DU145 cells assessed as upregulation of p21waf1 protein expression at 0.1 uM after 24 hrs by Western blot analysis; format: cell-based; details: DU-145; outline: as §3
[16] = target: T3, Histone deacetylase (Homo sapiens); test: Inhibition of HDAC in human DU145 cells assessed as histone H3 hyperacetylation at 0.1 to 0.5 uM after 24 hrs by Western blot analysis; format: cell-based; details: DU-145; outline: as §3
[17] = target: T4, Protein deacetylase HDAC6 (Homo sapiens); test: Inhibition of HDAC6-mediated tubulin acetylation in human DU145 cells at 500 nM after 4 hrs by Western blot analysis; format: cell-based; details: DU-145; outline: as §1
[18] = Drug uptake in human A549 cell nucleus at 1 uM after 4 hrs by confocal microscopic analysis; format: ADME, cell-based; details: a549, 4 h; outline: as §2
[19] = target: DNA topoisomerase 2-alpha (Homo sapiens) (UniProt P11388); test: Inhibition of topoisomerase 2 in human DU145 cells assessed as stabilization of enzyme-DNA cleavage complex at 90 nM after 72 hrs by immunoblot analysis; format: cell-based; details: DU-145
[20] = Drug uptake in human DU145 cell perinuclear region at 1 uM after 4 hrs by confocal microscopic analysis; format: ADME, cell-based; details: du-145, 4 h; outline: as §4
[21] = Drug uptake in human DU145 cell nucleus at 1 uM after 4 hrs by confocal microscopic analysis; format: ADME, cell-based; details: du-145, 4 h; outline: as §2

| Structure (SMILES) | pIC50 (DU-145) | inhibition [1] | IC50 [2] [µM] | pIC50 (Histone deacetylase 1) | pIC50 [3] | pIC50 (SK-MES-1) | pIC50 (MCF7) | pIC50 (Histone deacetylase 8) | Activity [4] | Activity [10] | further results |
| --- | --- | --- | --- | --- | --- | --- | --- | --- | --- | --- | --- |
| COc1cccc2c1C(=O)c1c(O)c3c(c(O)c1C2=O)C[C@@](O)(C(C)=O)C[C@@H]3O[C@H]1C[C@H](NCc2ccc(-c3cn(CCCCC(=O)NO)nn3)cc2)[C@H](O)[C@H](C)O1 | 5.27 | Active | 0.0899 | 5.34 | 6.26 | 4.82 | 4.61 |  |  |  |  |
| COc1cccc2c1C(=O)c1c(O)c3c(c(O)c1C2=O)C[C@@](O)(C(C)=O)C[C@@H]3O[C@H]1C[C@H](NCc2ccc(-c3cn(CCCCCCCC(=O)NO)nn3)cc2)[C@H](O)[C@H](C)O1 | 5.69 | Active | 0.0042 | 7.96 | 7.72 | 5.58 | 4.83 | 6.42 |  |  |  |
| O=C(CCCCCCC(=O)Nc1ccccc1)NO [VORINOSTAT] | 5.67 |  |  |  |  |  |  |  |  |  |  |
| COc1cccc2c1C(=O)c1c(O)c3c(c(O)c1C2=O)C[C@@](O)(C(C)=O)C[C@@H]3O[C@H]1C[C@H](NCc2ccc(-c3cn(CCCCCC(=O)NO)nn3)cc2)[C@H](O)[C@H](C)O1 | 5.79 | Active |  |  | 7.52 | 5.33 | 4.87 | 5.38 | inactive | inactive | Drug uptake [5]: Active; inhibition [6]: Active; Drug uptake [7]: Active; inhibition [8]: Active; inhibition [9]: inactive |
| COc1cccc2c1C(=O)c1c(O)c3c(c(O)c1C2=O)C[C@@](O)(C(C)=O)C[C@@H]3O[C@H]1C[C@H](N)[C@H](O)[C@H](C)O1 [DAUNORUBICIN] | 7.05 | Active |  |  |  | 6.77 | 6.02 |  | inactive | inactive | inhibition [11]: Active; inhibition [12]: Dose-dependent effect; Drug uptake [13]: Active; inhibition [14]: inactive; inhibition [15]: inactive; inhibition [16]: Active; inhibition [17]: Active; Drug uptake [18]: Active; inhibition [19]: Active; Drug uptake [20]: Active; Drug uptake [21]: Active |
| COc1cccc2c1C(=O)c1c(O)c3c(c(O)c1C2=O)C[C@@](O)(C(C)=O)C[C@@H]3O[C@H]1C[C@H](NCc2ccc(-c3cn(CCCCCCC(=O)NO)nn3)cc2)[C@H](O)[C@H](C)O1 | 5.53 | Active | 0.0009 | 8.10 | 7.70 | 5.48 | 4.97 | 6.15 |  |  |  |
